# RORa activator – activates the human nuclear receptor RORA; activation, % at 10 µM; CHO-K1 Gal4-RORA LBD luciferase reporter, luminescence; percent increase over mock-subtracted basal signal; P35398; hit rate 1.5% among 65,000;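 active = activation above the mean of all tested compounds plus 3 SD, cut at about 49% in these data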
# SF1 activator – activators of human nuclear receptor SF-1. Q13285. CHO-K1 Gal4-SF-1 LBD luciferase reporter; % increase over DMSO SF-1-specific signal. hit rate 1.9% among 65,000. activation, % at 10 µM;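 active = activation above the mean activation of all tested compounds plus 3 SD, cut at about 50% in these data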
#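 Assay system: CHO-K1 cells co-transfected with Gal4 DBD–human SF-1 LBD, 5xGal4 luciferase reporter; doses: 10 µM only; incubation: 20 h compound exposure at 37 °C after 1 h cell settling; signal: luciferase light emission; evaluation: percent activation versus DMSO; repeats: one test per compound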
# Calb biofilm kill – kills Candida albicans biofilms; inhibition, % at 6 µM; AID 834; C. albicans biofilm + clotrimazole, Alamar Blue; hit rate 0.14% among 85,000;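 active = inhibition above 20%; inactive = inhibition below 20%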;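 note: preformed 24 hr biofilms exposed to compound for 48 hr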
# CD11b adhes inh – CD11b/CD18-fibrinogen binding inhibition. K562 CD11b/CD18 adhesion to fibrinogen, ATPlite luminescence; Mn2+ added to activate the integrin. inhibition, % at 10 µM. hit rate 0.54% among 93,000. AID 1497;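 active = primary inhibition of 50% or more at 10 µM, then 40% or more on retest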
# Target sequence (P05107 whole entry, looked up, other chains not shown): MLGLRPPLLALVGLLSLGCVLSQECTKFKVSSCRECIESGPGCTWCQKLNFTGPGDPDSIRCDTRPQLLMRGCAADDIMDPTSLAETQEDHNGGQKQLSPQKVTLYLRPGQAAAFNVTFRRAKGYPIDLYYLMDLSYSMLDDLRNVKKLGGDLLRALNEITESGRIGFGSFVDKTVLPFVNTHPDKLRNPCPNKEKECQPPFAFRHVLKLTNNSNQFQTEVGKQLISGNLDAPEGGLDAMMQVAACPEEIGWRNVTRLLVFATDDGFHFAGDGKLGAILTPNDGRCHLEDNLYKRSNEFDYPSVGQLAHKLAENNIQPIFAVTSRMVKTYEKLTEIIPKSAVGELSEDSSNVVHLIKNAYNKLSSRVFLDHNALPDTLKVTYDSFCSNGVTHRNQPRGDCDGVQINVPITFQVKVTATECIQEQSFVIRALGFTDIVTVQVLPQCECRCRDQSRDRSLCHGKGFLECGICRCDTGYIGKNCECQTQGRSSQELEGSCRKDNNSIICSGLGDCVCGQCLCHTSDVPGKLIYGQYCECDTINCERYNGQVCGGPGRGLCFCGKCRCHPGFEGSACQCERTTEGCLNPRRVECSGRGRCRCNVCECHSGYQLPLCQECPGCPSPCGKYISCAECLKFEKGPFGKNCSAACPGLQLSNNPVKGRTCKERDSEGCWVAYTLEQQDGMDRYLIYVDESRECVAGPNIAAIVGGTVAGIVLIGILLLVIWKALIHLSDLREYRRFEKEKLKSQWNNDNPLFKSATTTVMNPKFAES
# Mac1 fbg enh – increases human CD11b/CD18 adhesion to fibrinogen. P05107+P11215. AID 1499. hit rate 0.07% among 93,000. activation, % at 10 µM. K562 CD11b/CD18 adhesion to fibrinogen, ATPlite luminescence;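 active = 10 µM primary screen giving 50% or more activity, confirmed by 40% or more on retest at that dose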
# MT1-MMP txn act – activates MT1-MMP transcription. activation factor at 10 µM. hit rate 0.16% among 86,000. HT1080 MT1-MMP promoter luciferase reporter, luminescence, overnight; active compounds read high. AID 750;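 active = activation factor of at least 2 for MT1-MMP transcription at 10 µM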
# Hits are given with their value; - = inactive; . = not tested or not shown. This is a sample that favours compounds with a hit; in the whole collection about 2.2% have one here.
SMILES,RORa activator,SF1 activator,Calb biofilm kill,CD11b adhes inh,Mac1 fbg enh,MT1-MMP txn act
Cc1ccc(-c2noc(C3CCCN(S(=O)(=O)c4ccc5ccccc5c4)C3)n2)o1 (stereo not given),.,.,-,-,53.3,-
O=C1N/C(=C\c2ccccc2)c2ccccc21,51,63,-,-,-,-
COC(=O)c1cc(Nc2ncnc3c2cnn3-c2ccccc2)cc(C(=O)OC)c1,-,-,.,.,.,-
CCNc1nc(N)c(C(=O)c2ccc(Cl)s2)s1,50,-,-,-,-,-
Cn1cc(-c2nnc(-c3ccccc3)o2)c2ccccc21,.,.,-,.,.,2.3
CCc1ccc(NC(=O)Nc2cccs2)cc1,-,-,-,-,-,-
O=C(CCc1ccccc1)Nc1ccncc1,-,-,.,-,-,-
Cc1ccc(CNC(=O)[C@@H]2C[C@H]2[C@@H](NP(=O)(c2ccccc2)c2ccccc2)c2ccccc2)o1,.,.,.,.,.,-
Cc1cc(C)c2nc(NC(=O)c3cc(C)on3)sc2c1,.,.,-,-,-,-
CCn1cc(C(=O)O)c(=O)c2cc(F)c(N3CCNCC3)cc21,-,-,22,.,.,-
CNCc1ccccc1OCC(=O)Nc1ccccc1OC,.,.,-,-,-,-
CCOC(=O)c1c(NC(=O)C(C)N2CCN(C(=O)c3ccco3)CC2)sc2c1CCCC2 (stereo not given),.,.,.,-,-,.
Nc1cc(C2CCCC2)nn1-c1ccccc1,62,-,-,-,-,-
CC1=CCC(COC(=O)Nc2ccccc2)CC1 (stereo not given),89.9,-,-,.,.,-
COc1ccc(S(=O)(=O)Nc2ccc(N(C)C(C)=O)cc2)cc1,.,.,42,-,-,-
COC(=O)N1CC=CC1(C)C(=O)NCCN1CCOCC1 (stereo not given),.,.,.,.,.,-
O=C1c2ccccc2C(=O)N1c1ncccn1,-,-,-,-,-,-
C=CCNc1ncnc2c1cnn2-c1cccc(C)c1,55,-,-,-,-,-
Fc1cnc(N2CCOCC2)nc1N1CCc2ccccc21,-,55.4,-,.,.,-
Cc1ccc(NC(=O)c2nnn(-c3cc(C)cc(C)c3)c2N)cc1,66.3,69.6,-,-,-,-
NC(=O)c1ccsc1NC(=O)COc1ccccc1,-,67.6,-,-,-,-
CCC1CCCCN1C(=O)c1cc(-c2ccc(Cl)c(Cl)c2)on1 (stereo not given),54,-,-,.,.,-
COC(=O)CNC(=O)C1(CC(C)C)C=CCN1C(C)=O (stereo not given),.,.,.,.,.,-
CC(C)C(=O)Nc1ccc(NC(=O)c2cccc(F)c2)cn1,-,-,-,-,-,-
COC(=O)[C@@]1(Cc2ccc(F)cc2)[C@H]2c3cc(C(=O)N4CCCC4)n(CCc4ccccn4)c3C[C@H]2CN1C(=O)c1ccccc1,.,.,.,.,.,-
SMILES,RORa activator,SF1 activator,Calb biofilm kill,CD11b adhes inh,Mac1 fbg enh,MT1-MMP txn act
O=C(Nc1ccc(N2CCCCC2)cc1)c1cncc(Br)c1,78,-,-,.,.,-
COc1ccc(-c2nc(C3CCCCC3)no2)cc1OC,-,56.9,.,-,-,.
CN(c1ccccc1)S(=O)(=O)c1cccc(C(=O)OCC(=O)NCc2ccc3c(c2)OCO3)c1,.,.,.,-,-,.
N#Cc1nc(COc2ccccc2F)oc1N1CCCCCC1,-,-,-,.,.,2.2
O=[N+]([O-])c1cccc(S(=O)(=O)Nc2nc3ccccc3nc2Nc2cccc(S(=O)(=O)N3CCCCC3)c2)c1,.,.,.,98,-,.
O=C(CN1N=C(c2ccccc2)CCC1=O)NCc1ccco1,.,.,.,-,-,.
COc1cc(CN(C)CC(=O)c2[nH]c(C)c(C(C)=O)c2C)ccc1OC(F)F,-,-,.,74,-,-
Nc1nc2ccccc2n1C(=O)CCc1ccccc1,-,67,-,-,-,-
Cc1ccccc1-c1nc2cc(N)ccc2o1,-,58,-,-,-,-
COc1ccc(C)cc1NC(=O)c1ccccc1NS(=O)(=O)c1cccc2cccnc12,.,.,.,-,-,.
O=C(COC(=O)C1CCN(S(=O)(=O)c2ccc3c(c2)OCCO3)CC1)Nc1ccc(C(F)(F)F)cc1,.,.,.,-,-,.
Cc1cc(Cl)c(S(=O)(=O)N2CCN(c3ccc(F)cc3)CC2)cc1OCC(N)=O,-,-,.,-,-,-
c1ccc(CNc2ncnc3ccccc23)cc1,-,-,-,66,-,-
Cc1nn(-c2ccccn2)c2c1-c1nc(N)ncc1CC2,51,-,-,-,-,-
CCCCNC(=O)c1cc(-c2ccc(OC)cc2)on1,59,-,-,-,-,.
CC(C)(C)NC(=O)c1cc(F)c(F)cc1Cl,.,.,-,-,-,-
COc1ccc(-c2nc(-c3ccccc3OC)no2)cc1OC,56.0,-,-,-,-,-
COc1ccc(-c2nc(-c3cccc(C)c3)no2)cc1OC,61.0,59.1,-,.,.,-
CNC(=O)c1c(NC(=O)c2nc3ccccc3s2)sc2c1CCC2,96.0,72.5,-,-,-,-
CC(C)OCCCNC(=O)c1c(N)n(/N=C/c2cccs2)c2nc3ccccc3nc12,.,.,.,-,149,.
Cc1cc(C(c2ccc(C)o2)c2ccc(C)o2)c(O)c([N+](=O)[O-])c1,.,.,78,-,-,-
Nc1nc(-c2ccco2)nn1C(=O)CCc1ccccc1,-,-,-,-,-,-
COC(=O)[C@H]1C[C@@H]1[C@H](NS(=O)(=O)c1ccc(-c2ccccc2)cc1)c1ccccc1,.,.,.,.,.,-
CCCOC(=O)c1ccc(NC(=O)C2CCCO2)cc1 (stereo not given),-,68,-,-,-,-
CCOc1ccc(-c2nc(-c3ccccc3)no2)cc1OCC,49.4,84.1,-,-,-,-
SMILES,RORa activator,SF1 activator,Calb biofilm kill,CD11b adhes inh,Mac1 fbg enh,MT1-MMP txn act
COCC(=O)Nc1nnc(C2CCCCC2)s1,52,-,-,-,-,-
O=C(OC(c1ccccc1)c1nccc2ccccc12)c1cc([N+](=O)[O-])cc([N+](=O)[O-])c1 (stereo not given),.,.,.,-,-,.
CCc1nnc2n1N=C(c1ccc(-c3cc(Cl)ccc3Cl)o1)CS2,-,-,24,-,-,-
c1ccc(-n2ncc3c(NCc4ccco4)ncnc32)cc1,90,77,-,-,-,-
Cc1c(C(=O)NC2CCCc3ccccc32)oc2ccc(S(=O)(=O)N3CCOCC3)cc12 (stereo not given),-,-,-,-,57,.
COc1ccc(CCNC(=O)c2nnn(-c3cccc(C)c3)c2N)cc1OC,.,.,-,-,-,-
Cc1occc1C(=O)Nc1sc2c(c1C(N)=O)CCCCC2,-,58,-,-,-,-
O=C(CSCc1cccc(F)c1)N1CCN(c2ccccc2)CC1,53,-,-,-,-,-
COc1cccc(NC(=O)c2cccc(OC)c2OC)c1,-,-,-,-,-,-
CN(Cc1ccc(F)cc1)C(=O)COc1ccccc1-c1ccccc1,.,.,.,-,-,.

# Screening results (PubChem BioAssay)
